Source: PubChem BioAssay (Johns Hopkins Ion Channel Center)
RGS4 act = RGS4 potentiation or activation | 310,000 tested, 0.92% active | HEK293 M3R/inducible RGS4, carbachol calcium flux Fluo4; active compounds read low | B-score at 10 µM;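 active = B-score of the integrated calcium signal more than 4 SD below the library mean, with starting fluorescence not abnormally high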;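 note: negative B-score means reduced calcium response which marks RGS4 activation or potentiation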
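Also added: carbachol at ECmax as muscarinic agonist stimulus; Assay system: HEK293 cells with stable M3R and inducible RGS4; Timing: overnight RGS4 induction, 30 min dye load 37 °C, 20 min compound RT; Measured by: Fluo4-AM (2 µM) calcium-flux fluorescence, kinetic read.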
MrgX1 allo act = human MrgX1 positive allosteric modulation, primary screen. Q96LB2. MrgX1-HEK293, Fluo-4 calcium flux, FDSS; active compounds read high. B-score at 10 µM. 310,000 tested, 0.63% active. AID 588675;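 active = plate-corrected calcium response at least 3 library SD above typical, normal starting fluorescence, not activating the receptor alone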;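 note: compound read alongside a low EC10 to EC30 dose of BAM8-22 agonist; peak minus trough fluorescence over baseline measured at the second addition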
Target sequence (Q96LB2 whole entry, looked up): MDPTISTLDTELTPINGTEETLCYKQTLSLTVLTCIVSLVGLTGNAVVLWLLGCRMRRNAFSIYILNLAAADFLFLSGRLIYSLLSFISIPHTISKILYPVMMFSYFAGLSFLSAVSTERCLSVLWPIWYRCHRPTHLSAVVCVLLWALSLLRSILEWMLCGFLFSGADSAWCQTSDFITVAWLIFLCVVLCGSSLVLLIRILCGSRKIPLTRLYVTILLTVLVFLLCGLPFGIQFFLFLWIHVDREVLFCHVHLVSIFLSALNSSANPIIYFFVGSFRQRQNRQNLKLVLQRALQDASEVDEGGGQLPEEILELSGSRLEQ
RGS4 inh = human RGS4 inhibition; P49798; HEK293 M3R/RGS4 inducible, Fluo-4 calcium flux; active compounds read high; triggered by carbachol at its EC20; B-score at 10 µM; 310,000 tested, 0.45% active; AID 463165;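 active = B-score, a plate-corrected calcium signal, over three deviations above library mean, with baseline fluorescence within five deviations of library mean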;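 note: RGS4 expression induced by doxycycline in cells with stable M3 receptor; B-score is computed from the integrated fluorescence ratio over baseline after carbachol; higher B-score means a larger calcium signal and so more RGS4 inhibition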
Target sequence (P49798 whole entry, looked up): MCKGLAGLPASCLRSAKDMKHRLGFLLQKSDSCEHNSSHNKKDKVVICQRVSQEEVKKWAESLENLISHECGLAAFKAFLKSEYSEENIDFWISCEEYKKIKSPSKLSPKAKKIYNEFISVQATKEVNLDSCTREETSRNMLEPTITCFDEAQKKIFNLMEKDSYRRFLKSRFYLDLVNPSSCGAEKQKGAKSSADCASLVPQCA
MrgX1 antagonist = human MrgX1 receptor antagonism, primary screen; Q96LB2; MRGX1-HEK293 calcium flux, Fluo-4, BAM8-22 antagonism; active compounds read low; B-score at 10 µM; 310,000 tested, 1.3% active; AID 588676;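 active = calcium-response B-score plate-corrected more than 3 library SD below zero, starting fluorescence within 5 deviations, no agonist response on first addition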;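 note: peak minus trough fluorescence over baseline after final BAM8-22 challenge near maximal dose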
MrgX1 agonist = agonists of human MrgX1 receptor | Q96LB2 | MrgX1-HEK293 cells, Fluo-4 calcium fluorescence, agonist mode; active compounds read high | B-score at 10 µM | 310,000 tested, 0.44% active;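 active = calcium response B-score plate-corrected fluorescence ratio at least 3 library SD, with starting fluorescence B-score inside 5 SD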
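Test system: Stable human MrgX1 HEK293 cell line | Schedule: Overnight plating before 1 h dye loading | Read-out basis: Baseline-normalised fluorescence change ratio, B-scored | Detection: Kinetic calcium dye fluorescence, Fluo-4 NW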
A number is an active result; - = inactive; . = no result given. Hits are enriched below; roughly 3.5% of the tested compounds scored in any of these assays.

SMILES	RGS4 act	MrgX1 allo act	RGS4 inh	MrgX1 antagonist	MrgX1 agonist
O=C(Nc1sc2c(c1C(=O)O)CCC2)c1cccs1	-	-	-	-	-
CC1(C)OC(=O)C(=CNc2ccccc2)C(=O)O1	-	-	-	-7.3	-
Cc1ccc(S(=O)(=O)N2CCOc3ccccc32)c(C)c1NS(C)(=O)=O	-	-	-	-	-
COC(=O)c1ccc2c(c1)sc(=NC(=O)CCS(=O)(=O)c1ccccc1)n2C	-	-	-	-	-
O=C(c1ccc([N+](=O)[O-])cc1)N(Cc1ccc(Cl)cc1)N1C(=O)CCCC1=O	-	-	-	-	54
CC1(C)C(=O)OC(c2cccn2-c2ccc([N+](=O)[O-])cc2)C(C)(C)C1=O (configuration not stated)	-	-	-	-5	-
Nc1ccc(-c2nc(-c3ccccc3)nc3ccccc23)cc1	-	-	-	-	-
CCCCCCCCCCn1c2c(c(=N)c3c1CCC3)CCC2	-8.7	-	-	-6.2	-
O=C(O)c1ccccc1-c1ccccc1C(=O)Nc1ccccc1	-	-	-	-	-
O=C(/C=C/c1c(F)cccc1Cl)NCc1ccco1	-	-	-	-4.5	-
O=C(COc1ccccc1)N1CCN(c2nnc(-c3ccccc3)c3ccccc23)CC1	-	-	-	-	-
O=S(=O)(Nc1ccc2c(c1)OCO2)c1cccs1	-	-	-	-	-
C(=N\Nc1nc(N2CCCCC2)nc(N2CCCCC2)n1)/c1c[nH]c2ccccc12	-	-	-	-	-
CC1C/C(=C/c2ccco2)C(=O)/C(=C/c2ccco2)C1 (configuration not stated)	-	-	6.56	-	-
CSc1nnc2c(n1)[nH]c1c(C)cccc12	-	-	-	-4.7	-
NC(=S)N/N=C\c1ccccc1OCc1ccccc1	-	-	-	-8.7	-
CC(=O)c1ccc(OCc2ccc(Oc3c(Cl)cccc3[N+](=O)[O-])cc2)cc1	-	-	-	-	-
O=C(CSCc1ccccc1)N/N=C/c1ccccc1OCc1ccccc1	-	-	-	-5.4	-
CCOc1cc(N(CC)CC)ccc1/C=C(/C#N)c1nc2ccccc2[nH]1	-	-	-	-	79
Cc1ccc(N2C(=O)C3ON(c4ccccc4)C(CC(C)C)C3C2=O)cc1 (configuration not stated)	-	-	-	-	-
COc1ccccc1-c1cnn2c(NCCc3ccccc3)cc(C)nc12	-7.41	-	-	-	-
Cc1cccc(NC(=O)NN2CCN(C)CC2)c1C	-	-	-	-	-
COc1ccc(-c2csc(=Nc3ccccc3)n2CCO)cc1	-	14.7	-	-	-
O=C(Nc1ccccc1-c1nnc(SCc2ccccc2)o1)c1ccccc1	-7.4	-	-	-	-
O=C(O)Cn1c2c(c3ccccc31)CSc1ccc(Cl)cc1-2	-	-	-	-	-
SMILES	RGS4 act	MrgX1 allo act	RGS4 inh	MrgX1 antagonist	MrgX1 agonist
Cc1c(CC(=O)O)c(=O)oc2c(C)c(OCc3ccccc3)ccc12	-	-	-	-	-
CC(=O)Nc1ccc(CN2CCCCCCC2)cc1	-	-	-	-	-
CC1CCCC(C)N1S(=O)(=O)c1ccc(Cl)cc1 (configuration not stated)	-	-	-	-	-
N/C(=N\OC(=O)COc1ccc(Br)cc1)c1ccncc1	-	-	-	-6	-
CC(C)CC(=O)NC(=S)Nc1nc(-c2cccc3ccccc23)cs1	-7.1	-	-	-	-
CC(NC(=O)CNC(=O)c1ccco1)c1ccccc1 (configuration not stated)	-	-	-	-	-
O=C(Nc1scc(-c2ccccc2)c1C(=O)O)c1ccco1	-	-	-	-	-
Cc1ccc(-c2nnn(CC(=O)N(c3cccc(F)c3)C(C(=O)NC3CCCC3)c3ccco3)n2)o1 (configuration not stated)	-	-	-	-6.58	-
O=C1/C(=C\c2ccco2)CCC/C1=C\c1ccco1	-	7.56	-	-	-
COc1ccc(N2CC(C(=O)N/N=C/c3cccs3)CC2=O)cc1 (configuration not stated)	-	-	-	-6.1	-
C=CCn1c(-c2c(C)nc3cc(C)ccn23)n[nH]c1=S	-	-	-	-5.89	-
C/C(=N\NC(=O)c1ccc(Cn2cc(Br)cn2)o1)c1ccc(NC(=O)c2ccoc2C)cc1	-9.5	.	-	.	.
COc1ccc(/C=C/C(=O)Nc2nc(C)c(C(=O)N(C)C)s2)cc1OC	-	-	-	-	-
CN(C)CC(=O)N1c2ccccc2CCc2ccc(NC(=O)c3ccc(N)cc3)cc21	-	-	-	-	-
COC(=O)c1sc2cc([N+](=O)[O-])cc(SCC(C)C)c2c1N	-	-	-	-9.24	-
O=C(NNS(=O)(=O)c1cc(Cl)c(Cl)cc1Cl)c1cccnc1	-	-	-	-9.19	-
CCc1cc2c3c(c(=O)oc2cc1O)CCCC3	-	-	-	-5.5	-
CSc1ccc(C2C(C#N)=C(N)Oc3c2ccc(=O)c2c(C)oc(C)c32)cc1 (configuration not stated)	-	9.8	-	-	-
Cn1ncc(Cl)c1C(=O)N/N=C/c1ccccn1	-	-	-	-9.3	-
C/C(=N\O)c1sc(-c2ccccc2)nc1C	-	.	-	.	.
CCCCOc1ccc(/C=N/NC(=O)c2csc(C)c2C)cc1	-8.59	-	-	-	-
CSc1ccccc1NC(=O)C1=CC(c2ccc(C)cc2)=NS(=O)(=O)N1C	-	-	-	-	-
COc1cc(/C=N/NC(=O)c2nnn(-c3nonc3N)c2C(C)C)ccc1OCc1ccc(F)cc1	-	-	-	-	-
COc1ccc(/C=N/Nc2nc(Nc3ccccc3)nc(N3CCCC3)n2)cc1	-	-	-	-5.9	-
CCOC(=O)N1CCN(CC(=O)N2c3ccccc3Sc3ccccc32)CC1	-	-	-	-	-
SMILES	RGS4 act	MrgX1 allo act	RGS4 inh	MrgX1 antagonist	MrgX1 agonist
COc1ccccc1NC(=O)c1csc2c1CCCC2	-	-	-	-	-
CCN1CCCC1CNC(=O)c1ccc(Sc2ccccc2Cl)c([N+](=O)[O-])c1 (configuration not stated)	-7.1	-	-	-	-
O=C(N/N=C/c1c(O)ccc2ccccc12)c1cccnc1	-	-	-	-7.6	-
C=C1SC(=Nc2c(C)cccc2Cl)N(C(=O)c2sc3ccccc3c2Cl)C12CCCCC2	-	-	-	-5.05	-
CCN(CC)CCNC(=O)CCCNC(=O)Cn1cnc2sc(C)c(C)c2c1=O	-	-	-	-9.1	-
O=C(/C=C/c1ccccc1Cl)c1cccnc1	-	-	-	-	28
Oc1ccc(/C=N/n2c(COc3ccccc3)n[nH]c2=S)c(O)c1	-	-	-	-	-
O=[N+]([O-])c1ccc2c3n([n+]([O-])c2c1)CCN=C3c1ccc(Cl)cc1	-	-	-	-	-
